# Results taken from PubChem BioAssay AID651787 (The Scripps Research Institute Molecular Screening Center, 2012).
# The campaign covered roughly 2,400 compounds. About 1,200 (50%) were called active. The set was probably picked from earlier hits. These entries were drawn from the full list. A number with no mark means an inactive call.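 How the source made its calls: active means activation above the run cutoff, the mean activation over all tested wells plus 3 SD (cut at about 12% in these data); inactive means the rest.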
# Assay: calcium rise in parental Ga16 cells – cell-based, fluorescence, CHO-Ga16 parental line, counter-screen for hTAAR1 agonist project (AID 651787)
# Details: Fluo-8 calcium fluorescence, at 3 µM, stronger effect = higher value, normalized to maximal ATP response, DMSO zero
# How it was run: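 Test system: CHO-Gα16 parental cells without hTAAR1 / Quantity: 750 cells per well / Detection: Fluo-8 calcium dye fluorescence, excitation 470-495 nm, emission 515-575 nm / Benchmarks: DMSO (0%) and EC100 ATP (100%) / Schedule: 17-24 h seeding, dye 75 min 37 °C, 30 min RT / Read-out basis: percent activation from max/basal fluorescence ratio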
row,Structure (SMILES),activation
1,O=Cc1c(NCCc2cccc(F)c2)c2ccccc2[nH]c1=O,2.77%
2,c1ccc2c(c1)C(=NC1CCCCC1)NC2=NC1CCCCC1,59.9% (active)
3,CCCC1CCC(=NNC(=S)NCCc2ccccc2)CC1 (stereo not drawn),14.1% (active)
4,O=C(CNC(=O)c1ccccc1F)OCC(=O)c1c[nH]c2ccccc12,2.13%
5,CCC(C(=O)Nc1ccc(C(C)C)cc1)c1ccccc1 (stereo not drawn),75.1% (active)
6,COc1ccc(C(=O)NNC(=S)NC(=O)c2ccccc2)cc1,94.4% (active)
7,CCCCc1c(-c2ccc(Br)cc2)ncn1CCc1ccccc1OC,13.2% (active)
8,COc1cccc(N(CC(=O)N2CCc3ccccc3C2)S(C)(=O)=O)c1,1.72%
9,O=C(NNC(=S)NC(=O)c1cn(-c2ccccc2)nc1-c1ccccc1)c1ccncc1,79.1% (active)
10,COc1ccc(OC)c(C(c2nnnn2C(C)(C)C)N2CCc3ccccc3C2)c1 (stereo not drawn),-0.7%
11,COc1ccc(CC(N)c2csc(NC(=O)Cc3ccccc3)n2)cc1 (stereo not drawn),15.8% (active)
12,O=C(COC(=O)Cc1ccccc1F)NCCc1ccccc1,0.47%
13,Nc1cc(OC(=O)c2ccccc2Br)nn1S(=O)(=O)c1ccccc1,39.3% (active)
14,Cc1cc2nc3c(=O)[nH]c(=O)nc-3n(C[C@H](O)[C@H](O)[C@H](O)CO)c2cc1C,138% (active)
15,Nc1nnn(CC(=O)N/N=C/c2ccccc2)n1,-0.59%
16,CCc1ccccc1S(=O)(=O)Cc1ccc(C(=O)NCCc2ccccc2)o1,5.88%
17,COc1cccc(-c2cnc(OC(C)(C)C)nc2OC(C)(C)C)c1,14.5% (active)
18,CC(Oc1ccc(Cl)cc1)C(=O)OCC(=O)Nc1ncc(Cl)cc1Cl (stereo not drawn),14.9% (active)
19,OC(CNCCc1ccc(Cl)cc1Cl)COc1ccccc1 (stereo not drawn),17.8% (active)
20,CC(=O)Nc1ccccc1Sc1ccc2c3c(cccc13)C(=O)N(c1ccc(C)cc1)C2=O,0.61%
21,CCCCCc1c(-c2cccc(Br)c2)ncn1CCc1ccccc1OC,10.8%
22,NC(Cc1ccccc1)c1csc(Nc2cc(Oc3ccccc3)ncn2)n1 (stereo not drawn),39% (active)
23,O=C(CCCN=C1NS(=O)(=O)c2ccccc21)OCC(=O)c1ccc(F)c(F)c1,51.3% (active)
